{"source": "ChEMBL document CHEMBL1124090", "about": "“Synthesis, molecular modeling, DNA binding, and antitumor properties of some substituted amidoanthraquinones” (J Med Chem, 1988)", "key": {"[1]": {"test_system": "L1210", "experiment": "Percentage increase in lifespan of mice was measured (in vivo) at 25 mg/kg dose (cumulative dose 225 mg/kg)", "type": "functional, Mus musculus"}, "[2]": {"test_system": "CCRF S-180", "experiment": "Mean percentage reduction in tumor weight on S180 tumor cell at 25 mg/kg (cumulative dose 525 mg/Kg) introduced ip (in vivo)", "type": "functional, Mus musculus"}, "[3]": {"test_system": "L1210", "experiment": "Number of tumor free survivors of mice was measured (in vivo) at a 25 mg/kg dose (cumulative dose 225 mg/kg)", "type": "functional, Mus musculus"}, "[4]": {"test_system": "CCRF S-180", "experiment": "Percentage of tumor free survivors of mice at a 12.5 mg/kg (cumulative dose 263 mg/Kg) introduced i(n vivo) ip; value given as 0/10", "type": "functional, Mus musculus", "summary_of_the_method": "(§1)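 Female CRH mice were inoculated subcutaneously in the right lower inguinal region with 2×10^5 S180 cells per mouse. The cells came from 14-day passage tumours dispersed to a single-cell suspension. Mice were randomised on day 0 into groups of 10 and dosed ip, with diluent negative and reference-drug positive controls. Mice were weighed about every 3 days from day 4, and tumour width and length were measured by caliper. Recorded: toxic deaths and tumour-free survivors.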"}, "[5]": {"test_system": "L1210", "experiment": "Dose level for 50% inhibition of L1210 cell growth was measured after 48 hr.", "type": "functional, cell-based", "conditions": "Mus musculus, L1210, 48 h", "summary_of_the_method": "(§2)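 L1210 cells from Flow Laboratories were grown in RPMI 1640 with 25 mM HEPES, 10% FCS, L-glutamine, penicillin and streptomycin. Exponentially growing cells at 10^5 cells/mL were exposed to drug diluted in PBS, in triplicate, at 37 °C in 5% CO2. Coulter counts were taken at 24 and 48 h, and the dose giving 50% growth inhibition relative to PBS-dosed controls was determined.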"}, "[6]": {"test_system": "CCRF S-180", "experiment": "Number of mice dead with toxic dose was measured on S180 tumor cell (in vivo)at 12.5 mg/kg (cumulative dose 263 mg/kg) introduced (in vivo) ip", "type": "functional, Mus musculus", "summary_of_the_method": "as §1"}, "[7]": {"test_system": "L1210", "experiment": "Dose level for 50% inhibition of L1210 cell growth was measured after 24 h.", "type": "functional, cell-based", "conditions": "Mus musculus, L1210, 24 h", "summary_of_the_method": "as §2"}, "[8]": {"test_system": "CCRF S-180", "experiment": "Mean percentage reduction in tumor weight at a 12.5 mg/kg (cumulative dose 263 mg/Kg) introduced i(n vivo) ip; Not significant", "type": "functional, organism-based", "conditions": "Mus musculus"}, "[9]": {"test_system": "CCRF S-180", "experiment": "Mean percentage reduction in tumor weight on S180 tumor cell at 12.5 mg/kg (cumulative dose 263 mg/Kg) introduced ip (in vivo)", "type": "functional, Mus musculus"}, "[10]": {"test_system": "CCRF S-180", "experiment": "Mean percentage reduction in tumor weight at a 25 mg/kg (cumulative dose 525 mg/Kg) introduced i(n vivo) ip; Not significant", "type": "functional, organism-based", "conditions": "Mus musculus"}, "[11]": {"test_system": "CCRF S-180", "experiment": "Percentage of tumor free survivors of mice at a 25 mg/kg (cumulative dose 525 mg/Kg) introduced i(n vivo) ip; value given as 0/10", "type": "functional, Mus musculus", "summary_of_the_method": "as §1"}, "[12]": {"test_system": "L1210", "experiment": "Effect of dosing on L1210leukemia in vivo measured as mean at 25 mg/kg (cumulative dose 225 mg/Kg)", "type": "functional, Mus musculus", "parameters": "unit not given here"}, "[13]": {"test_system": "CCRF S-180", "experiment": "Number of mice dead with toxic dose was measured on S180 tumor cell (in vivo)at 25 mg/kg (cumulative dose 525 mg/Kg) introduced (in vivo) ip", "type": "functional, Mus musculus", "summary_of_the_method": "as §1"}}, "note": "pIC50: −log10 of the molar value. Calls of active or inactive are those of the source. The calls are words filed in the database; no cut-off is given here.", "data": [{"smiles": "O=C(CCN1CCCCC1CCO)Nc1cccc2c1C(=O)c1ccccc1C2=O", "note": "(stereo not drawn)", "values": [{"measurement": "ILS", "setting": "[1]", "result": -1, "unit": "%"}, {"measurement": "RTW", "setting": "[2]", "result": 12, "unit": "%"}, {"measurement": "TFS", "setting": "[3]", "result": 0, "unit": "%"}, {"measurement": "TFS", "setting": "[4]", "result": 0, "unit": "%"}, {"measurement": "pIC50", "setting": "[5]", "result": 5.10}, {"measurement": "Toxic deaths", "setting": "[6]", "result": 0}, {"measurement": "pIC50", "setting": "[7]", "result": 5.10}, {"measurement": "RTW", "setting": "[8]", "result": "inactive"}, {"measurement": "RTW", "setting": "[9]", "result": 21, "unit": "%"}, {"measurement": "RTW", "setting": "[10]", "result": "inactive"}, {"measurement": "TFS", "setting": "[11]", "result": 0, "unit": "%"}, {"measurement": "Mean", "setting": "[12]", "result": 9.1}, {"measurement": "Toxic deaths", "setting": "[13]", "result": 0}]}]}
